In ChEMBL document CHEMBL1121812, “Promotion of carbohydrate oxidation in the heart by some phenylglyoxylic acids” (1981):

How the values were obtained:
[1] = molecular target: T1, Pyruvate dehydrogenase kinase (Rattus norvegicus) (UniProt Q63065+A6IPZ9+Q64536+O54937); assay: Pyruvate dehydrogenase active/ Pyruvate dehydrogenase total was measured by sc administering the DCA in rat at a dose of 1.2 mmol/kg; type: functional, organism-based
How it was run: (§1)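 Hearts frozen in liquid N2, powdered, homogenized in ice-cold phosphate/EDTA/DTT/pyruvate medium. PDH active assayed directly; PDH total after 20 min at 30 °C with 5 mM MgCl2, 2.5 mM CaCl2. 14CO2 from 0.1 mM [1-14C]pyruvate with CoA, NAD, TPP at 30 °C; expressed as % PDH active/total; ≥3 rats/group.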

[2] = molecular target: T1, Pyruvate dehydrogenase kinase (Rattus norvegicus); assay: Pyruvate dehydrogenase activity in vivo was measured following subcutaneous administration of 1.2 mmol/kg; type: functional, organism-based; how it was run: as §1
[3] = molecular target: T1, Pyruvate dehydrogenase kinase (Rattus norvegicus); assay: Tested for pyruvate oxidation in rat diaphragm, measured as % conversion of [14C]pyruvate to 14CO2 at 0.5 mM concentration of DCA (dichloroacetic acid); type: functional, tissue-based
How it was run: (§2)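 Rat diaphragm cut into four portions, each weighed and preincubated 1 h at 37 °C in Krebs-Ringer bicarbonate, pH 7.4, gassed O2/CO2 (18:1), alone (control) or with compound. Then 4 mM (final) 1- or 2-14C sodium pyruvate added, 1 h at 37 °C. Stopped with H2SO4; 14CO2 trapped in hyamine hydroxide, scintillation counted. Tissue-free blanks included. Reported as percent stimulation versus control.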

[4] = molecular target: T1, Pyruvate dehydrogenase kinase (Rattus norvegicus); assay: Tested for pyruvate oxidation in rat diaphragm, measured as % conversion of [14C]pyruvate to 14CO2 at 2 mM concentration; type: functional, tissue-based; how it was run: as §2
[5] = molecular target: T1, Pyruvate dehydrogenase kinase (Rattus norvegicus); assay: Percent Stimulation of pyruvate oxidation in rat diaphragm was measured at 2 mM concentration of DCA (dichloroacetic acid); type: functional, tissue-based; how it was run: as §2
[6] = species on record: Rattus norvegicus; assay: Percent Stimulation of pyruvate oxidation in Rat by the compound was measured at 2 mM concentration of DCA (dichloroacetic acid); type: functional; how it was run: as §2
[7] = species on record: Rattus norvegicus; assay: Percent stimulation of pyruvate oxidation in rat diaphragm by the compound was measured at 2 mM concentration; type: functional; how it was run: as §2
[8] = species on record: Rattus norvegicus; assay: Percent Stimulation of pyruvate oxidation in Rat by the compound was measured at 0.5 mM concentration of DCA (dichloroacetic acid); type: functional; how it was run: as §2
[9] = test system: Rattus norvegicus; assay: Pyruvate dehydrogenase activity in vivo was measured following subcutaneous administration of 1.2 mmol/kg of the DCA in rat at a dose of 1.2 mmol/kg; type: functional; how it was run: as §1
[10] = species on record: Rattus norvegicus; assay: (§3) Compound was tested in vitro for pyruvate oxidation in rat diaphragm, measured as % conversion of [14C]pyruvate to 14CO2 at 2 mM concentration of DCA (dichloroacetic acid); type: functional; how it was run: as §2
[11] = species on record: Rattus norvegicus; assay: Percent Stimulation of pyruvate oxidation in rat diaphragm by the compound was measured at 2 mM concentration; type: functional; how it was run: as §2
[12] = test system: pyruvate dehydrogenase (Rattus norvegicus); assay: Tested for pyruvate oxidation in rat diaphragm, measured as % conversion of [14C]pyruvate to 14CO2 at 5 mM concentration
[13] = test system: Pyruvate dehydrogenase complex (Rattus norvegicus); assay: Tested for pyruvate oxidation in rat diaphragm, measured as % conversion of [14C]pyruvate to 14CO2 at 2 mM concentration
[14] = species on record: Rattus norvegicus; assay: Compound was tested in vitro for pyruvate oxidation in Rat, measured as % conversion of [14C]pyruvate to 14CO2 at 0.5 mM concentration of DCA (dichloroacetic acid); type: functional; how it was run: as §2
[15] = test system: Rattus norvegicus; assay: Pyruvate dehydrogenase active/ Pyruvate dehydrogenase total was measured by sc administering the compound in rat at a dose of 1.2 mmol/kg; type: functional; how it was run: as §1
[16] = species on record: Rattus norvegicus; assay: as §3; type: functional; how it was run: as §2; remark: listed apart in the source

Compound	PDH active/PDH total [1] [%]	PDH active/PDH total [2] [%]	Stimulation [3] [%]	Stimulation [4] [%]	Stimulation [5] [%]	Stimulation [12] [%]	also measured
CCCCSc1ccc(C(=O)C(=O)O)cc1	96	14	76	113	200		
Cc1ccc(C(N)C(=O)O)cc1 (stereo not given)			24	36	95		
N[C@H](C(=O)O)c1ccc(O)cc1 (stereo in doubt; D-26) [OXFENICINE]							Stimulation [6]: 130%; Stimulation [7]: 26%
N[C@H](C(=O)O)c1ccc(O)cc1 (stereo in doubt; L-25) [OXFENICINE]							Stimulation [8]: 84%; Stimulation [6]: 123%; Stimulation [7]: 136%
O=C(O)C(=O)c1cc(I)c(O)c(I)c1	87	12	5	85	120		
CCS(=O)(=O)Nc1ccc(C(=O)C(=O)O)cc1			16	22	100		
CSc1ccc(C(N)C(=O)O)cc1 (racemic)	76	20			132	28	Stimulation [11]: 65%
CCSc1ccc(C(=O)C(=O)O)cc1	82	73	164	231	158		
COc1ccc(C(N)C(=O)O)cc1 (stereo in doubt; D-28) [listing 1 of 2 here]	87	11				-14	
N[C@H](C(=O)O)c1ccc(O)cc1 (stereo in doubt; L-25)	87	82					
Cc1cc(C(=O)C(=O)O)ccc1O	89	31	2	21	107		
NC(C(=O)O)c1ccc(Cl)cc1 (stereo not given)	90	43	43	102	99		
COc1ccc(C(N)C(=O)O)cc1 (stereo in doubt; D-28) [listing 2 of 2 here]							Stimulation [6]: 108%; Stimulation [7]: 17%
N[C@H](C(=O)O)c1ccc(O)cc1 (stereo in doubt; D-26)	87	26					
COc1ccc(C(N)C(=O)O)cc1 (stereo in doubt; L-27) [listing 1 of 2 here]							Stimulation [14]: 79%; Stimulation [6]: 122%; Stimulation [7]: 124%
CC(C)Sc1ccc(C(=O)C(=O)O)cc1	96	51	26	162	200		
C=CCc1cc(C(=O)C(=O)O)ccc1O	90	11	11	29	120		
NC(C(=O)O)c1ccccc1 (stereo not given)							PDH active/PDH total [15]: 13%; Stimulation [6]: 90%
CCSc1ccc(C(N)C(=O)O)cc1 (racemic)	80	5			132	24	Stimulation [11]: 20%
COc1ccc(C(N)C(=O)O)cc1 (stereo in doubt; L-27) [listing 2 of 2 here]	90	5				115	

Further lines, with some results ahead:

PDH active/PDH total [1] [%]	PDH active/PDH total [2] [%]	Stimulation [3] [%]	Stimulation [4] [%]	Stimulation [5] [%]	Stimulation [12] [%]	Compound	also measured
	50	20	43			Cc1ccc(C(=O)C(=O)O)cc1	PDH active/PDH total [9]: 97%; Stimulation [10]: 100%
96	12	63		142		O=C(O)C(=O)c1ccc(O)cc1	Stimulation [11]: 80%
				163	-2	COc1ccccc1C(=O)C(=O)O	Stimulation [11]: -10%
97	49	62	132	161		COc1ccc(C(=O)C(=O)O)cc1	Stimulation [11]: 132%
82	69			101	154	CSc1ccc(C(=O)C(=O)O)cc1	Stimulation [13]: 123%
		1		156	16	CN(C)c1ccc(C(=O)C(=O)O)cc1	Stimulation [11]: -5%
		12	23	108		O=C(O)C(=O)c1ccc(CO)cc1	
				200	20	NC(=O)c1ccc(C(=O)C(=O)O)cc1	Stimulation [11]: 11%
					71	O=C(O)C(=O)c1ccc(Cl)cc1	Stimulation [10]: 48%; Stimulation [16]: 82%
87	38	42	85	219		O=C(O)C(=O)c1ccccc1	
